# Where two headings read alike, the source gives them in different places.
# What was measured:
# [1] = system: human platelets in platelet-rich plasma (PRP); test: In vitro platelet aggregation in PRP of healthy human volunteers; assay type: cell-based
# Outline: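 Healthy donors' venous blood was anticoagulated with citrate (0.38% final), PPACK (0.1 or 0.3 mM final) or heparin (15.8 USP U/ml). PRP was spun at 650 × g for 4 min at room temperature. Aspirin 0.83 mM final for 10 min, then test compound (0.01–3 µM final) for 20 min. Aggregation induced by arachidonic acid 1.5 mM or ADP 5 µM. IC50 from initial-slope inhibition by Hill-equation fit.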
# [2] = system: platelets in platelet-rich plasma (PRP); test: Light transmission platelet aggregation, RUC-4 IC50 in NHP PRP; assay type: cell-based, cynomolgus monkey (Macaca fascicularis); conditions: read-out: RUC-4 IC50 for platelet aggregation in NHP, mean ± SD; 5 µM ADP, citrated PRP, initial slope, 4 animals
# [3] = Pharmacokinetics: RUC-4 whole blood concentrations after IM, SC; assay type: in vivo, cynomolgus monkey (Macaca fascicularis); conditions: for Bioavailability: compared to IV
# Outline: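 Six male monkeys (two per dose: 1, 1.93, 3.86 mg/kg) received single IV, IM or SC injections (0.064 ml/kg; SC into the abdomen). Repeat arms spanned ~6 months with washout. Blood was sampled pre-dose and at 5–270 min, plus 1 min post-IV. Whole-blood levels measured by LC-MS/MS (HILIC; quadratic curve 5–5000 ng/ml). Non-compartmental analysis; bioavailability relative to IV.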
# [4] = system: platelets in platelet-rich plasma (PRP); test: ADP-induced platelet aggregation in PRP from NHPs dosed with RUC-4 IM; assay type: in vivo, cynomolgus monkey (Macaca fascicularis)
# Outline: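 Six adult male monkeys (3.6–4.8 y; two per dose) got a single unsedated IM injection (0.064 ml/kg) at 1, 1.93 or 3.86 mg/kg. Citrated blood was drawn pre-dose and at 30, 120 and 270 min, plus ~27 h at the top dose. PRP was adjusted to 3 × 10^5/μl with PPP. Light-transmission aggregation at 37°C with stirring, 5 µM ADP. Percent inhibition of the initial slope versus untreated sample.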
# [5] = Clinical pathology: complete blood counts; assay type: in vivo, cynomolgus monkey (Macaca fascicularis); conditions: arms 1, 2 and 5
# Outline: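 Same six male monkeys, dosed IM, IV or SC across five arms. EDTA blood for complete counts was drawn pre-dose and at 30, 120 and 270 min post-dose in arms 1–2. Sampling was pre-dose and 15 min in arm 3, 45 min in arm 4, and 120 min in arm 5. Hematocrit and platelet count were recorded.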
# αIIbβ3 = αIIbβ3 (Homo sapiens, UniProt P05106+P08514); assay type: cell-based; conditions: five donors, p < 0.0001
# Sequence of αIIbβ3 (P08514 32-887 limits assumed): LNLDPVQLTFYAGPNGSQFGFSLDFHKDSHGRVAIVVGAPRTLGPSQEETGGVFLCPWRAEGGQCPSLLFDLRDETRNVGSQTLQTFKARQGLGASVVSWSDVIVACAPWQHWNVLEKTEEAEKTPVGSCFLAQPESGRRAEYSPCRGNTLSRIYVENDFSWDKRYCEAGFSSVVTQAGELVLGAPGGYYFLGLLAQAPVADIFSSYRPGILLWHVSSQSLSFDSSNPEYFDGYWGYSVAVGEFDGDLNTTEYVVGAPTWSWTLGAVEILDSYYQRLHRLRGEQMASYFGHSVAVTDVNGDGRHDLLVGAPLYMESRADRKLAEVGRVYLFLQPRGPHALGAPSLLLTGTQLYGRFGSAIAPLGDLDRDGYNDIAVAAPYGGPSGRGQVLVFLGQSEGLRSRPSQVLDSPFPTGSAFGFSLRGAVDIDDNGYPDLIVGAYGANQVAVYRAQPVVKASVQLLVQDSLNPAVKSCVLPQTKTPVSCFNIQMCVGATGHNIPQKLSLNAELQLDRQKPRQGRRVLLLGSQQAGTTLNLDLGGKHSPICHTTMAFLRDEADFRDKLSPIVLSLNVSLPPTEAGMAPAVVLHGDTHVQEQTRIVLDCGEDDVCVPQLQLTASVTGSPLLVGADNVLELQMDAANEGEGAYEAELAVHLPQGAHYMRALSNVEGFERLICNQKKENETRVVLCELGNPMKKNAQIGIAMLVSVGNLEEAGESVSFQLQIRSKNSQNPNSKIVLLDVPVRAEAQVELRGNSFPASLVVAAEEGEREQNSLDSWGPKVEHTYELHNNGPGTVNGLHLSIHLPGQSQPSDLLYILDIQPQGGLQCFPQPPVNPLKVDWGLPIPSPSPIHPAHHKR
# Sequence of αIIbβ3 (P08514 891-1039 partner limits assumed): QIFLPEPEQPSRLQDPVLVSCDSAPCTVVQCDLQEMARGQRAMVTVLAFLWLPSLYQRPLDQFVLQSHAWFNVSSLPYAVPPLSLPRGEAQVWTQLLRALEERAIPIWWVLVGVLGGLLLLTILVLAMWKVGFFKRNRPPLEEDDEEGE
# Sequence of αIIbβ3 (P05106 27-788): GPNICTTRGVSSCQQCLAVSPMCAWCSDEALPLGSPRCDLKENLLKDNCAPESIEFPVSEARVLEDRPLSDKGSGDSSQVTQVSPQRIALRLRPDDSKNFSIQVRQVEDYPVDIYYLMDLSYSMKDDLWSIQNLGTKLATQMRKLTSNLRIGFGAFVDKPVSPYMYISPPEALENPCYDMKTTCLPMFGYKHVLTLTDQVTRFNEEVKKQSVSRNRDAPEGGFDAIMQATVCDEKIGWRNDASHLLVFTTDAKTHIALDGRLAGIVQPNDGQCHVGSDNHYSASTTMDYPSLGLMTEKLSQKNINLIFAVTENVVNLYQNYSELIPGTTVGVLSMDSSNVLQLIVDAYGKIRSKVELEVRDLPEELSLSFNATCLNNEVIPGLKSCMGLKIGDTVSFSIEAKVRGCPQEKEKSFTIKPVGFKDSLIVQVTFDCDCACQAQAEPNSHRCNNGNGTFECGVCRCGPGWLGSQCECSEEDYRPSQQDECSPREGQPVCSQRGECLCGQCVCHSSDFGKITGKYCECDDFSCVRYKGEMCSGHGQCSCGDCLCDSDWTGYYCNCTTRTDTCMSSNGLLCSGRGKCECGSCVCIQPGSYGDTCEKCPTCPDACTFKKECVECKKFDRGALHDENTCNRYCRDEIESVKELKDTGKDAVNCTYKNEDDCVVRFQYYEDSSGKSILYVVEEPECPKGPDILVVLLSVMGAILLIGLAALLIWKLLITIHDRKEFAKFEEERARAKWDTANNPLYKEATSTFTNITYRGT
structure (smiles),measurement,setting,value
"CC(=O)Oc1ccccc1C(=O)O [Aspirin, acetyl salicylic acid, reference compound]",Effect on arachidonic-acid-induced platelet aggregation,"[1]; aspirin 0.83 mM, arachidonic acid 1.5 mM, citrated PRP",eliminated
NCC(=O)Nc1cncc(-c2nn3c(=O)cc(N4CCNCC4)nc3s2)c1 [RUC-4],IC50,[2],807 ± 231 nM
same,Time to peak level,[3]; 1.0 mg/kg SC,15 min
same,Time to peak blood levels,[3]; IM,≤ 5 min
same,T1/2,[3]; IM 1.00 mg/kg,16.8 min
same,Whole blood level,"[3]; IM 1.00 mg/kg, 5 minutes",3.415 µM
same,Whole blood level,"[3]; IM 1.00 mg/kg, 15 minutes",2.118 µM
same,Whole blood level,"[3]; IM 1.00 mg/kg, 30 minutes",0.164 µM
same,Whole blood level,"[3]; IM 1.00 mg/kg, 45 minutes",0.236 µM
same,Whole blood level,"[3]; IM 1.00 mg/kg, 120 minutes",< 0.008 µM
same,Whole blood level,"[3]; IM 1.00 mg/kg, 270 minutes",< 0.007 µM
same,Bioavailability,[3]; IM 1.00 mg/kg,1.2
same,T1/2,[3]; IM 1.93 mg/kg,16.8 min
same,Whole blood level,"[3]; IM 1.93 mg/kg, 5 minutes",3.796 µM
same,Whole blood level,"[3]; IM 1.93 mg/kg, 15 minutes",3.692 µM
same,Whole blood level,"[3]; IM 1.93 mg/kg, 30 minutes",0.297 µM
same,Whole blood level,"[3]; IM 1.93 mg/kg, 45 minutes",0.333 µM
same,Whole blood level,"[3]; IM 1.93 mg/kg, 120 minutes",0.008 µM
same,Whole blood level,"[3]; IM 1.93 mg/kg, 270 minutes",< 0.007 µM
same,Bioavailability,[3]; IM 1.93 mg/kg,0.80
same,T1/2,[3]; IM 3.86 mg/kg,31.8 min
same,Whole blood level,"[3]; IM 3.86 mg/kg, 5 minutes",16.009 µM
same,Whole blood level,"[3]; IM 3.86 mg/kg, 15 minutes",8.783 µM
same,Whole blood level,"[3]; IM 3.86 mg/kg, 30 minutes",0.837 µM
same,Whole blood level,"[3]; IM 3.86 mg/kg, 45 minutes",0.952 µM
same,Whole blood level,"[3]; IM 3.86 mg/kg, 120 minutes",0.016 µM
same,Whole blood level,"[3]; IM 3.86 mg/kg, 270 minutes",< 0.007 µM
same,Bioavailability,[3]; IM 3.86 mg/kg,0.88
same,Time to peak levels,"[3]; IM and SC, all doses except 1.0 mg/kg SC",≤ 5 min
same,Time to peak blood levels,[3]; SC,≤ 5 min
same,T1/2,[3]; SC 1.00 mg/kg,33.6 min
same,Whole blood level,"[3]; SC 1.00 mg/kg, 5 minutes",0.746 µM
same,Whole blood level,"[3]; SC 1.00 mg/kg, 15 minutes",0.819 µM
same,Whole blood level,"[3]; SC 1.00 mg/kg, 30 minutes",0.497 µM
same,Whole blood level,"[3]; SC 1.00 mg/kg, 45 minutes",0.241 µM
same,Whole blood level,"[3]; SC 1.00 mg/kg, 120 minutes",0.077 µM
same,Bioavailability,[3]; SC 1.00 mg/kg,0.55
same,T1/2,[3]; SC 1.93 mg/kg,24.6 min
same,Whole blood level,"[3]; SC 1.93 mg/kg, 5 minutes",3.445 µM
same,Whole blood level,"[3]; SC 1.93 mg/kg, 15 minutes",3.056 µM
same,Whole blood level,"[3]; SC 1.93 mg/kg, 30 minutes",1.295 µM
same,Whole blood level,"[3]; SC 1.93 mg/kg, 45 minutes",0.551 µM
same,Whole blood level,"[3]; SC 1.93 mg/kg, 120 minutes",0.104 µM
same,Bioavailability,[3]; SC 1.93 mg/kg,0.78
same,T1/2,[3]; SC 3.86 mg/kg,23.4 min
same,Whole blood level,"[3]; SC 3.86 mg/kg, 5 minutes",6.036 µM
same,Whole blood level,"[3]; SC 3.86 mg/kg, 15 minutes",5.310 µM
same,Whole blood level,"[3]; SC 3.86 mg/kg, 30 minutes",3.523 µM
same,Whole blood level,"[3]; SC 3.86 mg/kg, 45 minutes",1.098 µM
same,Whole blood level,"[3]; SC 3.86 mg/kg, 120 minutes",0.225 µM
same,Bioavailability,[3]; SC 3.86 mg/kg,0.60
same,Average inhibition of the initial slope of platelet aggregation in the two animals tested,"[4]; IM 1.00 mg/kg, 30 minutes",b (Values of whole blood RUC-4 levels corresponding to an average of >80% inhibition of the initial slope of platelet aggregation in the two animals tested.)
same,Average inhibition of the initial slope of platelet aggregation in the two animals tested,"[4]; IM 1.00 mg/kg, 120 minutes",c (Values of whole blood RUC-4 levels corresponding to an average of 0%–80% inhibition of the initial slope of platelet aggregation in the two animals tested.)
same,Average inhibition of the initial slope of platelet aggregation in the two animals tested,"[4]; IM 1.00 mg/kg, 270 minutes",c (Values of whole blood RUC-4 levels corresponding to an average of 0%–80% inhibition of the initial slope of platelet aggregation in the two animals tested.)
same,Average inhibition of the initial slope of platelet aggregation in the two animals tested,"[4]; IM 1.93 mg/kg, 30 minutes",b (Values of whole blood RUC-4 levels corresponding to an average of >80% inhibition of the initial slope of platelet aggregation in the two animals tested.)
same,Average inhibition of the initial slope of platelet aggregation in the two animals tested,"[4]; IM 1.93 mg/kg, 120 minutes",b (Values of whole blood RUC-4 levels corresponding to an average of >80% inhibition of the initial slope of platelet aggregation in the two animals tested.)
same,Average inhibition of the initial slope of platelet aggregation in the two animals tested,"[4]; IM 1.93 mg/kg, 270 minutes",c (Values of whole blood RUC-4 levels corresponding to an average of 0%–80% inhibition of the initial slope of platelet aggregation in the two animals tested.)
same,Average inhibition of the initial slope of platelet aggregation in the two animals tested,"[4]; IM 3.86 mg/kg, 30 minutes",b (Values of whole blood RUC-4 levels corresponding to an average of >80% inhibition of the initial slope of platelet aggregation in the two animals tested.)
same,Average inhibition of the initial slope of platelet aggregation in the two animals tested,"[4]; IM 3.86 mg/kg, 120 minutes",b (Values of whole blood RUC-4 levels corresponding to an average of >80% inhibition of the initial slope of platelet aggregation in the two animals tested.)
same,Average inhibition of the initial slope of platelet aggregation in the two animals tested,"[4]; IM 3.86 mg/kg, 270 minutes",c (Values of whole blood RUC-4 levels corresponding to an average of 0%–80% inhibition of the initial slope of platelet aggregation in the two animals tested.)
same,Inhibition of the initial slope of aggregation in response to ADP,"[4]; IM, all samples with whole blood RUC-4 concentration ≥ ~8 nM",> 80%
same,Inhibition of the initial slope of ADP-induced aggregation,"[4]; IM, all three doses (1.0, 1.93, 3.86 mg/kg), 30 minutes post-dosing",> 80%
same,"Reductions in hematocrit, assessment",[5],considered consistent with the blood drawing from the animals
same,"Platelet counts, trend",[5]; possible exception animal 4 at 1.93 mg/kg IM,did not demonstrate obvious drug-related trends by dose or time after administration
same,"Difference in RUC-4 IC50, citrate versus heparin and PPACK",[1]; lower IC50 in PRP from citrate-anticoagulated blood,approximately twofold
same,IC50,"[1]; read-out: RUC-4 IC50, 20 µM TRAP, blood anticoagulated with PPACK (0.3 mM), n = 4",122 ± 17 nM
same,IC50,"[1]; read-out: RUC-4 IC50, 20 µM TRAP, blood anticoagulated with heparin (15.8 U/ml), n = 4",111 ± 7 nM
same,IC50,"[1]; read-out: RUC-4 IC50, 20 µM TRAP, blood anticoagulated with sodium citrate (0.38%), n = 4",66 ± 25 nM
same,IC50,"[1]; read-out: RUC-4 IC50, ADP 20 µM, blood anticoagulated with PPACK (0.1 mM), n = 5",102 ± 22 nM
same,IC50,"[1]; read-out: RUC-4 IC50, ADP 20 µM, blood anticoagulated with sodium citrate (0.38%), n = 5",54 ± 13 nM
same,IC50,"[1]; read-out: RUC-4 IC50, ADP (5 µM), aspirin (0.83 mM), mean of 5 patients",37 nM
same,IC50,"[1]; read-out: RUC-4 IC50, ADP (5 µM), aspirin (0.83 mM), patient 1",41 nM
same,IC50,"[1]; read-out: RUC-4 IC50, ADP (5 µM), aspirin (0.83 mM), patient 2",33 nM
same,IC50,"[1]; read-out: RUC-4 IC50, ADP (5 µM), aspirin (0.83 mM), patient 3",32 nM
same,IC50,"[1]; read-out: RUC-4 IC50, ADP (5 µM), aspirin (0.83 mM), patient 4",43 nM
same,IC50,"[1]; read-out: RUC-4 IC50, ADP (5 µM), aspirin (0.83 mM), patient 5",37 nM
same,IC50,"[1]; read-out: RUC-4 IC50, ADP (5 µM), vehicle, mean of 5 patients",40 nM
same,IC50,"[1]; read-out: RUC-4 IC50, ADP (5 µM), vehicle, patient 1",52 nM
same,IC50,"[1]; read-out: RUC-4 IC50, ADP (5 µM), vehicle, patient 2",38 nM
same,IC50,"[1]; read-out: RUC-4 IC50, ADP (5 µM), vehicle, patient 3",34 nM
same,IC50,"[1]; read-out: RUC-4 IC50, ADP (5 µM), vehicle, patient 4",47 nM
same,IC50,"[1]; read-out: RUC-4 IC50, ADP (5 µM), vehicle, patient 5",31 nM
same,IC50,"[1]; read-out: RUC-4 IC50, arachidonic acid (1.5 mM), vehicle, mean of 5 patients",61 nM
same,IC50,"[1]; read-out: RUC-4 IC50, arachidonic acid (1.5 mM), vehicle, patient 1",67 nM
same,IC50,"[1]; read-out: RUC-4 IC50, arachidonic acid (1.5 mM), vehicle, patient 2",52 nM
same,IC50,"[1]; read-out: RUC-4 IC50, arachidonic acid (1.5 mM), vehicle, patient 3",41 nM
same,IC50,"[1]; read-out: RUC-4 IC50, arachidonic acid (1.5 mM), vehicle, patient 4",72 nM
same,IC50,"[1]; read-out: RUC-4 IC50, arachidonic acid (1.5 mM), vehicle, patient 5",71 nM
same,IC50,"[1]; read-out: RUC-4 IC50 for ADP-induced aggregation, ADP 5 µM, aspirin-treated platelets (0.83 mM), citrated PRP",37 ± 5 nM
same,Average correlation between inhibition of platelet aggregation and inhibition of PAC-1 binding,αIIbβ3,0.96
same,Clinical observations,"IM, similar at all doses, all animals","some minor bruising and red, raised areas limited to site of injection (thigh) or venipuncture"
same,Clinical observations,"IV 1.93 mg/kg, one animal in arm 2",minor nose and gingival bleeding
same,Clinical observations,"IV 3.86 mg/kg, one animal in arm 2 and both animals in arm 3",vomited immediately after the IV injection
same,Clinical findings,"SC, resolved by ~24 hours post-dose",red discoloration of the skin at the venipuncture and administration sites and bruising at sites of injection and inguinal areas
same,Tolerability,"all doses, IM, IV, SC",well tolerated
